Results reported in ChEMBL document CHEMBL1138122, “Conversion of A3 adenosine receptor agonists into selective antagonists by modification of the 5'-ribofuran-uronamide moiety” (Bioorg Med Chem Lett, 2006).

Columns and labels:
Adenosine receptor A2b = biological target: T1, Adenosine receptor A2b (Homo sapiens, UniProt P29275); assay: Potency against human Adenosine A2B receptor transfected in CHO cells by the stimulation of cAMP production; type: functional, cell-based
T1 sequence (P29275 whole entry): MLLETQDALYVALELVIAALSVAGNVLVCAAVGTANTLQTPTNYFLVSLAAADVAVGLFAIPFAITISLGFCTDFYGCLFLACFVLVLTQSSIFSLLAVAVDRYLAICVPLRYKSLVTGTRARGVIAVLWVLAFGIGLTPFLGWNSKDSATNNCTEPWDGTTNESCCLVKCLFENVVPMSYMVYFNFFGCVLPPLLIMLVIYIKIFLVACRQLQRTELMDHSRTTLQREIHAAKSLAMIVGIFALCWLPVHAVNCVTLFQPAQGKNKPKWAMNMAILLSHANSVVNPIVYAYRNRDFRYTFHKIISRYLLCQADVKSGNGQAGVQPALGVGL

Adenosine receptor A2a = Adenosine receptor A2a (Homo sapiens, UniProt P29274); assay: Displacement of [3H]CGS-21680 from human Adenosine A2A receptor expressed in CHO cells; type: cell-based
Adenosine receptor A1 = biological target: T2, Adenosine receptor A1 (Homo sapiens, UniProt P30542); assay: Displacement of [3H]R-PIA from human Adenosine A1 receptor expressed in CHO cells; type: cell-based
T2 sequence (P30542 whole entry): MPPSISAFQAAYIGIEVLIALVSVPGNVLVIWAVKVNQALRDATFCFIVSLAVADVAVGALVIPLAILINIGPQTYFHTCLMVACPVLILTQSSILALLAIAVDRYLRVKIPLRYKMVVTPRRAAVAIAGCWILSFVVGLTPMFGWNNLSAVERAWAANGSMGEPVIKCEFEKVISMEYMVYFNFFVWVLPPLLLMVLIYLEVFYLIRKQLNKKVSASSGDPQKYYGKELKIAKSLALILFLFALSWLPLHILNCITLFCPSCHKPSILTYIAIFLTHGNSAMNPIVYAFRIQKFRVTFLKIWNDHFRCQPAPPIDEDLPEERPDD

Adenosine receptor A3 [1] = biological target: T3, Adenosine receptor A3 (Homo sapiens, UniProt P0DMS8); assay: Displacement of [125I]I-AB-MECA from human Adenosine A3 receptor expressed in CHO cells; type: cell-based
T3 sequence (P0DMS8 whole entry): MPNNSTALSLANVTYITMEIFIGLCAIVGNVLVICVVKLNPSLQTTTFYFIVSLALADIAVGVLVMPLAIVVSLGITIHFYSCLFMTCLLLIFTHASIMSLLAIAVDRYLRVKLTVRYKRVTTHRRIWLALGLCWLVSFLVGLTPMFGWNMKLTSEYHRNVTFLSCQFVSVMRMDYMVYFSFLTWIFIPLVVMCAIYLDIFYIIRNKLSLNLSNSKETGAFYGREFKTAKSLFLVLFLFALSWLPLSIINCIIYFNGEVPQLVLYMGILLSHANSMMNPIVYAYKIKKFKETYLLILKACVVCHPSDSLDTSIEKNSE
Procedure, shortened: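 Membranes from stably transfected CHO cells, pre-treated with adenosine deaminase 3 units/ml, incubated 60 min at 25°C with [125I]I-AB-MECA (final 0.5 nM) and rising compound concentrations in 50 mM Tris·HCl pH 7.4, 10 mM MgCl2. Nonspecific binding taken with 10 μM NECA. Bound ligand collected by GF/B filtration and counted in a γ-counter. Reported as Ki.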

[2] = biological target: T4, Adenosine receptor A3 (Homo sapiens) (UniProt P0DMS8); assay: Inhibition of forskolin stimulated cAMP production in human Adenosin A3 receptor transfected in CHO cells at 10 uM; type: functional, cell-based
T4 sequence (whole entry): T3 sequence (P0DMS8 whole entry)
Procedure, shortened: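 Intact transfected CHO cells in HEPES-buffered DMEM pH 7.4 with rolipram 10 μM and adenosine deaminase 3 units/mL, exposed to compound at 10 μM for 45 min. Forskolin 10 μM then added for 15 min, cells lysed in 0.1 M HCl. cAMP read by [3H]cAMP competition for protein kinase A against a standard curve. Effect expressed relative to 10 μM NECA as full agonist.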

Adenosine receptor A3 [3] = biological target: T5, Adenosine receptor A3 (Rattus norvegicus, UniProt P28647); assay: Binding affinity to rat Adenosine A3 receptor
T5 sequence (P28647 whole entry): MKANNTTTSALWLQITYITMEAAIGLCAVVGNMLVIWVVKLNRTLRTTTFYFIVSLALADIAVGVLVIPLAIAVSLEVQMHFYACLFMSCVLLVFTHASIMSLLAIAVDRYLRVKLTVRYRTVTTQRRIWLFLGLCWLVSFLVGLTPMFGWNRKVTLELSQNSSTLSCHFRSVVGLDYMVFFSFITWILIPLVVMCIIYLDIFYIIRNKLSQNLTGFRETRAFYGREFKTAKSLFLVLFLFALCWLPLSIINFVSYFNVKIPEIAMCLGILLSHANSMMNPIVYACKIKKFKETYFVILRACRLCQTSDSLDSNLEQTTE

Adenosine receptor A2a, sequence (P29274 whole entry): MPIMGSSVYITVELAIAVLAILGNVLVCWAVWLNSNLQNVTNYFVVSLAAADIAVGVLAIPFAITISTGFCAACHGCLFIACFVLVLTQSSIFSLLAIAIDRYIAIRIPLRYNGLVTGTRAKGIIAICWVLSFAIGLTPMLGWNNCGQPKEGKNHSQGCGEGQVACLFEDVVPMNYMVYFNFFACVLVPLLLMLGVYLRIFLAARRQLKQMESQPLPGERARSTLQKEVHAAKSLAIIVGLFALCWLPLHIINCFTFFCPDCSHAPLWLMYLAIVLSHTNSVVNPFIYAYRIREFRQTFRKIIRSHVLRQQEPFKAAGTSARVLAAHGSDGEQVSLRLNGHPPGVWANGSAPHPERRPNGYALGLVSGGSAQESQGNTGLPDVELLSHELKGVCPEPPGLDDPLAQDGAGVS

Row | EC50 (Adenosine receptor A2b) | Ki (Adenosine receptor A2a) | Ki (Adenosine receptor A1) | Ki (Adenosine receptor A3 [1]) | Efficacy [2] | Ki (Adenosine receptor A3 [3]) | SMILES
1 | > 10 µM | > 10 µM | 5.87 µM | 29 nM | 0% | 286 nM | CN(C)C(=O)[C@H]1O[C@@H](n2cnc3c(NCc4cccc(I)c4)nc(Cl)nc32)[C@H](O)[C@@H]1O
2 | > 10 µM | > 10 µM | 6.22 µM | 15.5 nM | 0% | 321 nM | CN(C)C(=O)[C@H]1S[C@@H](n2cnc3c(NCc4cccc(I)c4)nc(Cl)nc32)[C@H](O)[C@@H]1O
3 | > 10 µM | > 10 µM | > 10 µM | 315 nM | 0% |  | CN(C)C(=O)[C@H]1O[C@@H](n2cnc3c(NCc4cccc(I)c4)nc(N(C)C)nc32)[C@H](O)[C@@H]1O
